Screening results (PubChem)
In the library only some 2% were active in any assay of this set; here they are far more common.
DENV2 CPE – protects cells from dengue virus 2 cytopathic effect. AID 651640. DENV2-infected cells, cytopathic effect rescue, plate reader. 350,000 tested, 1.7% active. CPE inhibition, % at 9.99 µM; in the data active = CPE inhibition above about 20%, passing the limit was not always enough; inconclusive = no clear call, values can overlap the other calls; tested in BHK-21 cells;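 note: 0% = median of neutral control wells and 100% = median of positive control wells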
S100A4 MyoIIA – blocks human S100A4 binding to myosin IIA peptide. inhibition, % at 10.7 µM. S100A4/TAMRA-MyoIIA peptide fluorescence polarization. P26447. 360,000 tested, 0.14% active;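 active = mean inhibition of at least 70% across replicates, with every replicate also reaching that level; inconclusive = mean inhibition reaches 70% but some replicates fall short; inactive = mean inhibition below 70%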
Target sequence (P26447 whole entry, looked up): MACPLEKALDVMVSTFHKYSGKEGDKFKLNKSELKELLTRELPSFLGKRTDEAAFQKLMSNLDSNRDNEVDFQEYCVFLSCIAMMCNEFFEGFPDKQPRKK
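Compound dosing: one dose per compound; test system: human S100A4 monomer with TAMRA-labelled myosin IIA peptide; probe or stimulus: TAMRA-labelled myosin IIA heavy-chain peptide probe, 5 nM; medium: HEPES buffer with Ca2+, pH 7.2; schedule: 5 min incubation before reading; benchmarks: neutral control DMSO, positive control TFP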
XiGFP reactiv – activators of X-chromosome reactivation in mouse fibroblasts; XiGFP mouse fibroblasts, % GFP-positive cells imaging, 3 d; cells co-treated with 5-aza-dC sensitizer; scaled so ellipticine positive control = 100%; activation, % at 7.58 µM; 360,000 tested, 0.055% active;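 active = mean normalized replicate activation at least 10% and every replicate at or above 10%; inconclusive = only one of the two criteria met; inactive = mean below 10% and not all replicates reach 10%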;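 note: 0% = median of on-plate neutral control wells and 100% = ellipticine 6 µM median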
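System: 68-5-11 XiGFP fibroblast line | Buffer or medium: DMEM containing 5-aza-dC | Compound: Single point | Times: Compounds 3 days, fix/stain 15 min at room temperature | Benchmarks: Positive control ellipticine, 6 µM final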
E-selectin induc – E-selectin induction on HUVECs; P16581; HUVEC E-selectin immunofluorescence imaging; normalized: neutral wells 0, TNF-alpha wells 100; activation, % at 7.58 µM; 260,000 tested, 0.37% active;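 active = mean E-selectin-positive cell signal at least 10% of the positive control, reached in at least 60% of replicates, without over 20% cell loss; inconclusive = no rule given, readout overlaps actives, possibly toxicity-flagged; inactive = the rest, including those meeting only one limit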
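Material: HUVEC primary endothelial cells; Amount: 3,000 cells per well; Dosing: single concentration; Medium: EGM-2 growth medium on 0.1% gelatin-coated wells; Read-out basis: percent E-selectin-positive cells; Signal: immunofluorescence imaging; Control set: TNF-alpha, DMSO.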
Starred values were filed as active, the others as inactive; ? = inconclusive; · = no result shown; ! = not active in a repeat.

SMILES	DENV2 CPE	S100A4 MyoIIA	XiGFP reactiv	E-selectin induc
COc1ccc(S(=O)(=O)Nc2ccc3c(c2)C(=O)N([C@@H](C)CO)C[C@@H](C)[C@H](CN(C)C(=O)Nc2cccc4ccccc24)OCCCC[C@@H](C)O3)cc1	-15	·	0	3
OC1CCCCC1	67*	-1	·	·
COc1cc(/C=C(/C#N)c2ccccc2F)ccc1OCc1ccccc1	0	1	0	-2
COCCNC(=O)C[C@H]1CC[C@@H](NS(=O)(=O)c2ccc(C)cc2)[C@@H](CO)O1	0	7	1	0
O=C1C(=Cc2ccccn2)CCc2ccccc21	38*	-14	0	4
C[C@H]1CCCCO[C@@H](CN(C)Cc2ccc3c(c2)OCO3)[C@@H](C)CN([C@@H](C)CO)C(=O)c2cc(NS(=O)(=O)c3cccs3)ccc2O1	59*!	·	0	·
C[C@@H]1CN([C@@H](C)CO)C(=O)Cc2cc(NC(=O)Nc3ccc(F)cc3)ccc2O[C@@H]1CN(C)Cc1ccncc1	3	-5	0	127*
CN(C)CC(=O)N1[C@@H]2c3cccc(=O)n3C[C@H]1[C@H](CO)[C@H]2C(=O)NCc1ccccc1	20*	2	0	0
CC1CCCCN1C(=O)CCC(=O)Nc1nnc(C(F)(F)F)s1 (stereo not drawn)	-6	-3	0	·
CC(OC(=O)c1ccc(NC(=O)CC#N)cc1)C(=O)Nc1ccc2c(c1)OCCO2 (stereo not drawn)	-3	-6	0	-2
CCC1=C(OC(=O)N(CC)CC)N2C(=O)OC(=NCC(=O)OC)[C@]2(Cc2ccccc2)[C@H]2C1=CC[C@H]1C(=O)N(C)C(=O)[C@H]12	7	38	0	-1
CCC(=O)N1CCCCN2[C@H](C1)[C@@H](c1ccc(C#Cc3cccnc3)cc1)[C@@H]2CO	24*	46	0	0
COc1ccc(NC(=O)Nc2cccc3c2O[C@@H](CN(C)S(=O)(=O)c2ccc(F)cc2)[C@@H](C)CN([C@@H](C)CO)C3=O)cc1	1	·	0	0
C#CCOCCOCCOCCNc1nc(N2CCN(C(=O)Cn3cc(CC(C)O)nn3)CC2)nc(N2CCN(C(=O)[C@H]([C@@H](C)O)n3cc(CCCCN)nn3)CC2)n1 (stereo partly drawn)	-9	-1	0	0
CCCSc1ccc([C@H]2N[C@@](Cc3ccccc3)(C(=O)OC)[C@H]3C(=O)N(CC)C(=O)[C@@H]23)cc1	?	-1	0	0
Oc1cccc(Oc2ncc(C(F)(F)F)cc2Cl)c1	4	0	0	132*
O=C(Nc1ccc2c(c1)[C@@H]1C[C@@H](CC(=O)N3CCOCC3)O[C@H](CO)[C@@H]1O2)C1CCC1	8	·	0	0
COc1ccccc1NC(=O)N1CCN(c2ccccn2)CC1	31*	63	0	1
C[C@H](CO)N1C[C@H](C)[C@@H](CN(C)CC2CC2)Oc2c(NC(=O)Cc3cn(C)c4ccccc34)cccc2C1=O	·	·	1	·
CN1C[C@H]2[C@@H](c3ccccc31)[C@@H](CO)N2C(=O)C1CCCC1	27*	-4	0	0
CCN1/C(=C/c2ccc3cc(C)ccc3[n+]2CC)Sc2cc(C)c(C)cc21	5	11	162*	·
COc1ccc(NC(=O)N(C)C[C@H]2Oc3ccc(NC(=O)NC(C)C)cc3C(=O)N([C@H](C)CO)C[C@H]2C)cc1	34*	-11	-1	0
CCCC#Cc1ccc2c(c1)O[C@@H](CN(C)C(=O)c1cnccn1)[C@H](C)CN([C@H](C)CO)S2(=O)=O	1	-1	0	0
COc1ccc(NC(=O)N(C)C[C@@H]2OCCCC[C@H](C)Oc3ccc(NS(=O)(=O)c4ccccc4)cc3C(=O)N([C@H](C)CO)C[C@H]2C)cc1	58*	-1	0	1
CCc1c(C)sc(NC(=O)c2cc(C(C)C)on2)c1C#N	2	6	0	0
SMILES	DENV2 CPE	S100A4 MyoIIA	XiGFP reactiv	E-selectin induc
Cc1noc(C)c1NC(=O)N(C)C[C@H]1Oc2ccc(NC(=O)Cn3cnnn3)cc2C(=O)N([C@H](C)CO)C[C@H]1C	-9	-11	0	-7
O=C(C1=NNCC1c1ccccc1)C1OC1c1ccccc1 (stereo not drawn)	1	-15	0	-2
Cc1ccccc1-c1nnc(SCC(=O)N(C)c2c(N)n(Cc3ccccc3)c(=O)[nH]c2=O)n1C	2	1	0	0
CO[C@H]1CN(C)C(=O)c2ccc(NC(=O)c3ccccc3F)cc2OC[C@H](C)NC[C@@H]1C	-4	126*	0	0
COc1ccc(N=Nc2ccc3ccccc3c2)c(O)c1	?	-2	0	0
CC(C)NC(=O)N(C)C[C@H]1Oc2ccc(NC(=O)CCC(F)(F)F)cc2CC(=O)N([C@@H](C)CO)C[C@H]1C	4	6	4	55*
CCCC(=O)Nc1ccc2c(c1)C(=O)N(C)C[C@H](OC)[C@H](C)CN(Cc1ccccc1)[C@H](C)CO2	-16	96*	0	0
CO[C@@H]1CN(C)C(=O)c2ccc(NC(=O)c3ccccc3)cc2OC[C@H](C)N(C(=O)CN(C)C)C[C@@H]1C	34*	36	0	0
C[C@@H]1CN([C@H](C)CO)C(=O)c2cccc(NS(C)(=O)=O)c2O[C@@H]1CN(C)Cc1ccc(Oc2ccccc2)cc1	?	-4	0	41*
Cc1nn(CC(=O)N2CC(=O)Nc3ccccc32)c(C)c1[N+](=O)[O-]	-3	0	0	0
Cc1ccc(S(=O)(=O)N[C@H]2CC[C@@H](CCn3cc(-c4cccc(F)c4)nn3)O[C@H]2CO)cc1	34*	-14	0	0
C[C@@H]1CN([C@@H](C)CO)S(=O)(=O)c2ccc(C#CC3CC3)cc2O[C@H]1CN(C)Cc1ccc(F)cc1	-5	-17	18*	4
CCN(CC)S(=O)(=O)c1ccc(N2CCOCC2)c(NC(=O)c2ccccc2)c1	26*	-3	0	·
C[C@H](CO)N1C[C@H](C)[C@H](CN(C)CC2CC2)Oc2ccc(NS(=O)(=O)c3cn(C)cn3)cc2C1=O	-4	-35	0	-1
Cc1[nH]c2c(ccc3cccnc32)c1C	-2	-4	0	0
Cc1nc2ccccc2c2oc(C(=O)NCCCN3CCCC3=O)cc12	3	6	0	0
C[C@H]1CN([C@@H](C)CO)C(=O)c2cc(NS(=O)(=O)c3cn(C)cn3)ccc2O[C@@H]1CN(C)Cc1ccccc1	24*	-4	0	1
C[C@@H]1CN([C@H](C)CO)C(=O)c2cc(NS(=O)(=O)c3ccc(F)cc3)ccc2O[C@@H](C)CCCCO[C@@H]1CN(C)S(C)(=O)=O	11	5	0	44*
O=C(N[C@H]1CC[C@@H](CCNS(=O)(=O)c2ccc(F)cc2)O[C@H]1CO)C1CCCC1	21*	1	0	-1
